# NR2E3 ag-1: human photoreceptor-specific nuclear receptor agonism; Q9Y5X4; CHO-S Gal4-NCOR/VP16-NR2E3 two-hybrid, luciferase; inhibition of corepressor binding, % at 3.98 µM; 0.35% of 360,000 active; AID 602229;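 active = inhibition above the mean of all tested compounds plus 3 SD, cut at about 70% in these data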;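 note: 0% = DMSO with NR2E3 transfected cells and 100% = cells lacking NR2E3 construct; higher means lower luciferase signal from less NR2E3 corepressor binding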
# Target sequence (Q9Y5X4 whole entry, looked up, the tested form may be a part): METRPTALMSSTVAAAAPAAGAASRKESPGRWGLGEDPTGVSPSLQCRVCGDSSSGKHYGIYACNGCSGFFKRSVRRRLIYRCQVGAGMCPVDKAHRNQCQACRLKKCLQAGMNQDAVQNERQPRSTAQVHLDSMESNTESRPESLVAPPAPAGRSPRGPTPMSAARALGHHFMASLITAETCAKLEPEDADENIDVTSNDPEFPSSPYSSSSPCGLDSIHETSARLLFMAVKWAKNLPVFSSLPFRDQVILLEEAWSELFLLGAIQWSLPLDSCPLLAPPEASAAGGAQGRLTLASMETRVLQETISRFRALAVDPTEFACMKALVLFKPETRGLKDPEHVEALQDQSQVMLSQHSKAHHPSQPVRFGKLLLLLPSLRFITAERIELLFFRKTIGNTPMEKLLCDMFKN
# Jurkat NFkB inh: inhibitors of the PMA/ionomycin-induced NF-kB reporter in Jurkat cells; PMA/ionomycin-induced NF-kB luciferase reporter, luminescence; inhibition, % at 4 µM; 0.53% of 330,000 active; in the data active = inhibition above about 50%
# FGF22 binding: binders of recombinant human FGF22 by thermal shift | AID 651658 | activity (Tm shift, normalised), % at 9.99 µM | Q9HCT0 | 1.5% of 340,000 active | SYPRO orange fluorescence; percent of sucrose octasulfate shift, DMSO zero;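 active = mean Tm shift, scaled 0 neutral to 100 positive control, at about 1.3% or above, every replicate too, limit read from the data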
# Target sequence (Q9HCT0 whole entry, looked up): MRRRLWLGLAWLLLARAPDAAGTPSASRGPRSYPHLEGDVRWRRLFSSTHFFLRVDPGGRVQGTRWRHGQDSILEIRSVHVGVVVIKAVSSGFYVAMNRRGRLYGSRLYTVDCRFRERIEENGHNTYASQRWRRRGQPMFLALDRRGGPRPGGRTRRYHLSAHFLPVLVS
# 697 NFkB inh: inhibitors of the PMA/ionomycin-induced NF-kB reporter in 697 B cells; 697 B-cell NF-kB luciferase reporter, 16 h; inhibition, % at 4 µM; 0.33% of 330,000 active; AID 435022; in the data active = inhibition above about 35%
# miR-122 sensor: miR-122 inhibition in Huh7 cells | Huh7 miR-122 Renilla luciferase sensor, 48 h; neutral wells = 0, positive control = 100 | activation (reporter increase), % at 12.5 µM | 0.3% of 340,000 active;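 active = mean replicate activation score at least 90 and every replicate individually at or above 90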;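 note: higher luciferase means less miR-122 activity so hits act as miR-122 inhibitors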
# NR2E3 ag-2: NR2E3 (human) agonism | Q9Y5X4 | inhibition of corepressor binding, % at 4.78 µM | GST-NR2E3/biotin-RetCOR TR-FRET, 1536-well | 0.12% of 320,000 active | AID 2300;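 active = percent inhibition above the cutoff of mean plus 3 SD of all tested compounds, set per screening campaign, cut at about 20% in these data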;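 note: 0% = DMSO wells and 100% = biotin wells as full block of FRET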
#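 Material – GST-tagged NR2E3 plus biotinylated RetCOR corepressor · Quantity – NR2E3 fusion 1.35 nM · Times – 5 h incubation at 4 °C · Medium – pH 7.5 Tris-based buffer · Technique – TR-FRET, Eu(K)-anti-GST donor, streptavidin-D2 acceptor, ex 340, em 617/671 nm · Benchmarks – high control biotin, low control 0.6% DMSO · Format – 1536-well plates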
# 697 NFkB conf: inhibitors of the PMA/ionomycin-induced NF-kB reporter in 697 B cells, retest. shares compounds with 697 NFkB inh. 697 B-cell NF-kB luciferase, 16 h. inhibition, % at 4 µM. 35% of 2,000 active. AID 449746; in the data active = inhibition mostly above about 28%, no sharp cut-off; inactive = mostly below about 22%
# * hit, by the source's call; i = inactive; · = no result shown; [ ] = another dose, or the depositor's remark. Only some compounds are listed: those with a hit (about 2.2% of all), similar ones and a draw of the others.
SMILES,NR2E3 ag-1,Jurkat NFkB inh,FGF22 binding,697 NFkB inh,miR-122 sensor,NR2E3 ag-2,697 NFkB conf
Cc1noc(C)c1NC(=O)Nc1ccc2c(c1)C(=O)N([C@H](C)CO)C[C@H](C)[C@@H](CN(C)Cc1ccc(C(=O)O)cc1)OCCCC[C@H](C)O2,·,·,0,·,11[16.7 µM],·,·
Cc1noc(C)c1NC(=O)Nc1ccc2c(c1)C(=O)N([C@H](C)CO)C[C@@H](C)[C@@H](CN(C)S(=O)(=O)c1cn(C)cn1)O2,·,·,0,·,-10[16.7 µM],·,·
C[C@@H]1CN([C@H](C)CO)C(=O)c2cccc(NC(=O)C3CCOCC3)c2O[C@H]1CN(C)C(=O)Nc1cccc2ccccc12,·,·,-1,·,2[16.7 µM],·,·
N=c1c(C(=O)NC2CCCC2)cc2c(=O)n3ccccc3nc2n1CCN1CCOCC1,0,2,·,49*,0,1,50*
O=C(C[C@@H]1CC[C@H]2[C@@H](COC[C@H](O)CN2CCc2ccccc2)O1)NCc1ccc(F)cc1,·,·,·,·,-4[16.7 µM],·,·
COc1ccc(NC(=O)CN(C)C(=O)C2(c3ccccc3)CCCC2)cc1,33,12,0,71*,-16,·,72*
CCOc1ccc(/C=C2\SC(=S)N(CCC(=O)Nc3ccccc3C(=O)O)C2=O)cc1,-13,-4,0,3,-5,-3,·
COc1ccc(-c2noc(CCC(=O)NCCc3ccccc3)n2)cc1,-13,-18,0,-3,7,0,·
CCN(CC(=O)Nc1c(F)cccc1F)C(=O)c1cc(S(=O)(=O)N(C)C)ccc1N1CCCC1,15,-1,0,38*,-10,-4,30*
COc1ccccc1NC(=S)N1CCNC(=O)C1CC(=O)Nc1cccc(C)c1 (centres undefined),-16,12,0,38*,0,-3,-18
CN(C)CCCNC(=O)[C@H]1[C@H](CO)[C@H]2Cn3c(ccc(-c4cccc(F)c4)c3=O)[C@@H]1N2C,·,·,0,·,-9[16.7 µM],·,·
Nc1nc2ccc(Cl)cc2c2nc(-c3ccco3)nn12,·,15,·,36*,·,0,28*
COCC(=O)N1CC2(C1)CN(C(=O)Cc1ccccc1)[C@@H](CO)c1c2c2ccc(OC)cc2n1C,·,·,0,·,·,·,·
Cc1ccsc1/C=C1\CCc2ccccc2C1=O,-109,-141,·,-342,5,0,-299
CCCCNc1nc(N)nc(-c2cc(Cl)ccc2O)n1,-71,-135,·,-290,·,3,-233
Cc1cc(C(=O)CN2C(=O)NC(C)(c3ccccc3)C2=O)c(C)n1CC1CCCO1 (centres undefined),-5,3,·,1,·,-5,·
Cc1ccoc1C(=O)Nc1ccc(CC(=O)O)cc1,7,38,·,66*,15,-1,60*
CC/C(=N/Nc1ccc(Cl)cc1)c1cnnc(SC)n1,-27,-4,·,36*,·,1,17
COc1ccc(OC)c(NC(=O)c2nc(S(=O)(=O)Cc3ccccc3)ncc2Cl)c1,8,49,0,-441,-30,2,-203
NCC[C@H]1CC[C@H](NS(=O)(=O)Cc2ccccc2)[C@H](CO)O1,·,·,0,·,-9[16.7 µM],·,·
Cn1c2ccccc2c2nnc(SCC(=O)Nc3ccccc3F)nc21,7,5,0,3,·,10,·
O=C(C[C@@H]1C=C[C@@H](NC(=O)C2CC2)[C@H](CO)O1)Nc1ccccc1,·,·,0,·,·,·,·
CCOC(=O)c1cnc(SCc2ccccc2)nc1N,-115,-77,·,-261,-12,3,-157
COc1ccc(O)c(/C=N/NC(=O)c2ccc(N3CCCC3=O)cc2)c1,-14,23,0,i,-9,5,-173
C[C@H]1CN([C@@H](C)CO)C(=O)c2cc(/C=C/c3ccccc3)cnc2O[C@H]1CN(C)S(C)(=O)=O,·,·,0,·,3[16.7 µM],·,·
SMILES,NR2E3 ag-1,Jurkat NFkB inh,FGF22 binding,697 NFkB inh,miR-122 sensor,NR2E3 ag-2,697 NFkB conf
Cc1ccc(C)c(Nc2nn3c(=O)c4ccc(C(=O)NCc5cccnc5)cc4nc3s2)c1,-12,6,0,43*,2,0,21
O=C(c1cc(-c2ccc(Cl)cc2Cl)on1)N1CCOCC1,-165,-123,0,-293,·,-1,-186
O=C(C1CCC1)N1CC(=O)N2[C@H](CO)[C@H](c3ccc(Br)cc3)[C@H]2C1,·,·,0,·,·,·,·
Cc1cccc2nc(COc3ccc(-c4ccccc4)cc3)cn12,·,-27,·,i,·,0,-450
COC(=O)[C@@H]1[C@@H](CO)[C@@H]2Cn3c(ccc(-c4ccccc4F)c3=O)[C@@H]2N1C(=O)CC1CC1,·,·,0,·,-1[16.7 µM],·,·
COc1ccc(-c2ccc(N(C)C)cc2)cc1[C@H]1[C@H]2C=CC[C@@H](C)[C@@H]2C(=O)N1Cc1ccccc1,-61,9,0,51*,3,-1,36*
CC(NC(=O)C1CCC(CNc2c(N3CCCCC3)c(=O)c2=O)CC1)c1ccccc1 (centres undefined),9,12,0,36*,·,1,-11
CCOC(=O)c1ccc2nc(NC(=O)c3ccco3)sc2c1,-176,-90,·,-302,7,0,-273
C[C@H]1CN([C@@H](C)CO)C(=O)c2ccccc2-c2ccccc2CO[C@H]1CN(C)C(=O)Oc1ccccc1,·,·,0,·,·,·,·
O=C(C[C@H]1C[C@H]2c3cc(NC(=O)CC4CC4)ccc3O[C@H]2[C@H](CO)O1)NCc1ccc(-c2ccccc2)cc1,·,·,0,·,2[16.7 µM],·,·
COc1ccc(/C=C2/SC(=S)N(CCCC(=O)Nc3ccc(O)cc3)C2=O)cc1OC,-21,-19,0,45*,·,0,43*
c1ccc(-c2cnc(-c3ccccc3)nc2)cc1,-69,-134,·,-296,-3,-2,-319
O=C(NC1CCCc2c1cnn2-c1ccccc1F)c1ccccn1 (centres undefined),14,-66,0,i,5,1,i
CCCOc1ccc(/C=N/Nc2ccccc2[N+](=O)[O-])c(O)c1,2,-62,0,-284,·,1,-48
C[C@@H]1CN([C@H](C)CO)C(=O)c2cccc(NC(=O)Nc3ccccc3)c2O[C@@H]1CN(C)S(=O)(=O)c1ccccc1,·,·,0,·,-2[16.7 µM],·,·
O=C(CCCc1nc(-c2ccc(Cl)cc2)no1)NCC1CCCO1 (centres undefined),1,13,0,13,-2,1,·

# Screening data: PubChem BioAssay, several laboratories
